Results published in ChEMBL document CHEMBL4819122, “Novel 4-(piperazin-1-yl)quinolin-2(1H)-one bearing thiazoles with antiproliferative activity through VEGFR-2-TK inhibition” (Bioorg Med Chem, 2021).
Active and inactive are the calls of the source. The calls are words filed in the database; no cut-off is given here.

Legend:
[1] = system: EKVX; assay: Cytotoxicity against human EKVX assessed as growth inhibition at 10 uM by NCI protocol relative to control; assay type: functional; details: read-out: GI
How it was run: (§1)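 Run by NCI as a single-dose screen at 10 μM across the sixty-cell-line panel, which covers nine human tumour tissue types. The read-out is percent growth inhibition of treated cells relative to untreated cells.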

[2] = system: MDA-MB-435; assay: Cytotoxicity against human MDA-MB-435 assessed as growth inhibition at 10 uM by NCI protocol relative to control; assay type: functional, cell-based; how it was run: as §1
[3] = system: A498; assay: Cytotoxicity against human A498 assessed as growth inhibition at 10 uM by NCI protocol relative to control; assay type: functional; details: read-out: GI; how it was run: as §1
[4] = system: Hs-578T; assay: Cytotoxicity against human HS 578T assessed as growth inhibition at 10 uM by NCI protocol relative to control; assay type: functional; details: read-out: GI; how it was run: as §1
[5] = system: T47D; assay: Cytotoxicity against human T-47D assessed as growth inhibition at 10 uM by NCI protocol relative to control; assay type: functional; details: read-out: GI
How it was run: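 Run by the NCI under its standard protocol: one dose of 10 μM against a sixty-line panel from nine human tumour tissues. Result given as percent growth inhibition of treated cells relative to untreated cells.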

[6] = system: T47D; assay: Cytotoxicity against human T47D cells assessed as reduction in cell viability after 3 hrs by MTT assay
[7] = system: MCF10; assay: Cytotoxicity against human MCF10 cells assessed as reduction in cell viability after 3 hrs by MTT assay; details: MCF10, 3 h

| Structure (SMILES) | inhibition of growth at 10 µM [1] | growth inhibition (GI) [2] | inhibition of growth at 10 µM [3] | inhibition of growth at 10 µM [4] | inhibition of growth at 10 µM [5] | IC50 [6] | IC50 [7] |
| --- | --- | --- | --- | --- | --- | --- | --- |
| O=c1cc(N2CCNCC2)c2cc(F)ccc2[nH]1 | 56.2% | inactive | 26% | 19.6% | 10.5% | 37.7 µM | – |
| CC[C@@]1(O)C(=O)OCc2c1cc1n(c2=O)Cc2cc3ccccc3nc2-1 [CAMPTOTHECIN] | – | – | – | – | – | – | 24.8 µM |
